The list is not random: actives were taken first. Their share in the collection is about 3.2%.
GPR7 antag – GPR7 receptor antagonists, primary screen, cell-based, fluorescence, single concentration | Neuropeptides B/W receptor type 1 (Homo sapiens), P48145 | GPR7-expressing cells, fluorescence antagonist assay | inhibition, % at 4.4 µM | 1.1% of 290,000 active; in the data active = inhibition above about 16%, passing the limit was not always enough;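 note: cells stimulated with the agonist NPW; 0% = agonist with vehicle and 100% = vehicle without agonist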
TRPML3 ag – human TRPML3 channel agonists, primary screen, cell-based, HEK293 TRPML3-YFP, Fluo-8 calcium fluorescence, 3 µM; Mucolipin-3 (Homo sapiens), Q8TDD5; 100% = the carbachol control signal; activation, % at 3 µM; 0.29% of 220,000 active; AID 1448, 2008;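 active = activation above its plate's cutoff, the mean activation of the plate's test wells plus 3 SD, cut at about 12% in these data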;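 note: 0% = DMSO only wells and 100% = carbachol wells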
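Material: TRPML3-YFP stable HEK293 cells | Dosing: One concentration, 3 µM nominal, 0.3% DMSO | Timing: 125 s total fluorescence read per well | Technique: Fluo-8 calcium dye fluorescence, ex 470-495, em 515-575 nm | Measure: Percent activation from peak-to-basal fluorescence ratio, scaled between DMSO and carbachol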
OX1R antag-1 – OX1R (HCRTR1) antagonists, primary screen, fluorescence, CHO/OX1R cells, Fluo-8 calcium, orexin A; Orexin/Hypocretin receptor type 1 (Homo sapiens), O43613; Fluo-8 calcium fluorescence; inhibition, % at 5 µM; 0.43% of 330,000 active;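 active = inhibition above its plate's threshold, mean inhibition of all tested compounds on the plate plus 3 SD, cut at about 37% in these data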;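 note: 0% = orexin A challenge wells and 100% = SB-334867-A antagonist wells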
Target sequence (O43613 whole entry, looked up): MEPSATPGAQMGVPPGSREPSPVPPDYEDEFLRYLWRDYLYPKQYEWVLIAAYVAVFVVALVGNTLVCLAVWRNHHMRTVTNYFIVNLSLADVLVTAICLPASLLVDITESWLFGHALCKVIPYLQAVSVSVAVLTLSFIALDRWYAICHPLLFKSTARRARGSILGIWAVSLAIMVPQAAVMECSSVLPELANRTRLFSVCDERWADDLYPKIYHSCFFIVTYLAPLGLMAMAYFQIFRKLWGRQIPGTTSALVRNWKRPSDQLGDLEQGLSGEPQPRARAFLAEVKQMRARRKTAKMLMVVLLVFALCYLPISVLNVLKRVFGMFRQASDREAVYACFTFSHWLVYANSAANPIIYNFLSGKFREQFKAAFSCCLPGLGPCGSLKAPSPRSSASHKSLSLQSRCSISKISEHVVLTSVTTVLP
CHO parental Ca – ATP-evoked calcium signal inhibitors, parental CHO, primary screen, counter-screen for OX1R antagonist project, cell-based, fluorescence, Fluo-8 calcium dye; parental CHO-K1, ATP-induced calcium, Fluo-8 fluorescence; inhibition, % at 5.6 µM; 0.63% of 330,000 active; AID 463079, 2010;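 active = inhibition above that plate's mean sample inhibition plus 3 SD, cut at about 26% in these data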;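 note: 0% = ATP-challenged DMSO wells and 100% = DMSO wells without ATP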
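Material – parental CHO cells · Reagent – ATP stimulus · Compound – single nominal dose of 5.6 µM per compound · Detection – Fluo-8 fluorescence · Read-out basis – percent inhibition of calcium signal · Controls – ATP-challenged DMSO wells low, unchallenged DMSO wells high · Repeats – no replicates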
zfTRPN1 agonist – zebrafish TRPN1 channel agonists, primary screen, cell-based, HEK293, calcium fluorescence. transient receptor potential cation channel N1 (TRPN1/NompC), Danio rerio. HEK293 zebrafish TRPN1-YFP, Fluo-8 calcium fluorescence; 100% = response to 87 µM carbachol. activation, % at 3 µM. 0.18% of 220,000 active. AID 1424, 2008;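 active = activation above its plate's cutoff, the mean activation of test wells on that plate plus 3 SD, cut at about 19% in these data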;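 note: 0% = DMSO alone and 100% = 87 µM carbachol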
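System: zebrafish TRPN1-YFP in HEK293 cells / Dosing: 3 µM single point / Timing: dye loading 1 h at 37 °C, then 30 min room temperature / Signal: Fluo-8 calcium fluorescence, excitation 470-495 nm, emission 515-575 nm / Read-out basis: percent activation from peak over basal fluorescence ratio, control-normalized / Control set: high carbachol 87 µM, low DMSO alone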
OX1R antag-2 – antagonists of human orexin 1 receptor (OX1R); Orexin/Hypocretin receptor type 1 (Homo sapiens), O43613; OX1R-expressing cells, FRET antagonist read-out; inhibition, % at 6.6 µM; 1.8% of 330,000 active; AID 485270, 2010; in the data active = inhibition mostly above about 38%, no sharp cut-off; inactive = mostly below about 40%;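 note: 0% = agonist challenge alone and 100% = reference antagonist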
Numbers without * were called inactive; . = no result given.

SMILES | GPR7 antag | TRPML3 ag | OX1R antag-1 | CHO parental Ca | zfTRPN1 agonist | OX1R antag-2
O=C1C(=O)c2c(C(=O)c3ccccc3)coc2-c2ccccc21 | -7 | 0 | -1 | -22 | -1 | 53*
CN(C)S(=O)(=O)c1cccc(N=C2SCCN2Cc2ccccc2)c1 | -15 | 2 | -1 | 40* | 6 | 30
O=C1c2cccc3cc([N+](=O)[O-])cc(c23)C(=O)N1CC1CCCO1 (centres undefined) | -13 | -1 | -22 | -4 | 0 | 60*
CCc1cccc(NC(=O)CCCn2nc(CC)n3c(cc4occc43)c2=O)c1 | -9 | . | -14 | -22 | . | 42*
CN1C(=O)/C(=C/c2cccc(Cl)c2)Sc2ccc(C(=O)N3CCCC3)cc21 | -2 | . | -24 | -30 | . | -11
Cc1ccc(OCC(=O)N2N=C(c3cccnc3)CC2(O)C(F)(F)F)cc1C (centres undefined) | 10 | 1 | -12 | -7 | -1 | 20
O=C(NNc1ccc([N+](=O)[O-])cc1)c1ccco1 | -10 | . | -7 | 2 | . | 14
CCNc1nc(NCC)nc(N/N=C/c2ccc([N+](=O)[O-])o2)n1 | -4 | 1 | 16 | -6 | 1 | 54*
COc1ccccc1N(CC(=O)NCCSc1ccccn1)S(=O)(=O)c1ccccc1 | -11 | . | -15 | -27 | . | 51*
COc1ccc(Cl)cc1NC(=O)CN(C)C(=O)c1sc2ccccc2c1Cl | . | . | -24 | -23 | . | 10
O=S(=O)(NCCOCC(F)(F)F)c1ccc2oc3ccccc3c2c1 | 5 | -1 | 56* | 59* | -2 | 66
Cc1onc(-c2ccccc2Cl)c1C(=O)Nc1ccc(-c2cn3cccnc3n2)cc1 | -8 | 1 | 5 | -8 | 2 | 46*
CCN(CC)CCCNC(=O)CCC(=O)NNc1nc2ccccc2c2nc(C)nn12 | -7 | 0 | -1 | 11 | 2 | 8
CC(C)C(NC(=O)c1c(F)cccc1F)C(=O)N1CCN(S(=O)(=O)/C=C/c2ccccc2)CC1 (centres undefined) | . | . | -26 | -31 | . | 7
COc1ccc(OC)c(NC(=O)C2CCCN(S(=O)(=O)c3cccc4cccnc34)C2)c1 (centres undefined) | -10 | 0 | -7 | -21 | 0 | 74*
O=S(=O)(Nc1ccc(O)c2ccccc12)c1ccc(Br)cc1 | -25 | . | -24 | -16 | . | 20
COc1ccc(C(=O)c2nccc3cc(OC)c(OC)cc23)cc1OC | . | . | -25 | -6 | . | 69*
CN(c1ccccc1)S(=O)(=O)c1ccc(C(=O)N2CCc3ccccc3C2)cc1 | 20* | 2 | -20 | -5 | 8 | 10
Cc1c(C(=O)N2CCC(Cc3ccccc3)CC2)cccc1[N+](=O)[O-] | 8 | 1 | -23 | -20 | 7 | 10
CCCc1cc(C(=O)Nc2ccc(C(C)=O)cc2)no1 | -7 | 0 | -12 | 28* | 0 | 12
O=[N+]([O-])c1ccc(O)c(/C=N/n2cnc3ccccc32)c1 | -3 | 1 | 19 | -8 | 2 | 48*
CCCOc1ccc(Cn2c(=O)oc3ccc(C)cc32)cc1 | -17 | . | -13 | 0 | . | 8
COc1ccc(/C=N/Nc2ccc([N+](=O)[O-])cc2)cc1Cn1cc([N+](=O)[O-])cn1 | 6 | 0 | -2 | -10 | 0 | 35
CCOc1ccc(OCCOCCNCCOC)cc1 | -6 | 1 | 0 | -5 | 1 | 24
O=C1C=C(NCc2ccc(Cl)cc2Cl)C2(CCCCC2)O1 | 21* | 1 | -21 | -9 | 0 | 20
SMILES | GPR7 antag | TRPML3 ag | OX1R antag-1 | CHO parental Ca | zfTRPN1 agonist | OX1R antag-2
COc1ccc(OC)c(NC(=O)COc2ccc3c(c2)CCC3)c1 | . | . | 9 | -8 | . | 23
COc1cc(/C=C2\CC/C(=C\c3cc(OC)c(O)c(OC)c3)C2=O)cc(OC)c1O | -11 | 1 | 13 | -21 | 2 | 90*
CCCNC(=O)c1ccc2c(c1)S(=O)(=O)c1ccccc1C2=O | -10 | . | -25 | -13 | . | 74*
Clc1ccc(C[n+]2cc(-c3ccccc3)n3c2CCCCC3)c(Cl)c1 | 29* | 0 | -15 | -17 | -1 | 18
CN1Cc2sc(NC(=S)NC(=O)c3ccccc3)c(C#N)c2CC1(C)C | -11 | 5 | 40* | 34* | 7 | 25
CC(=O)Nc1ccc(NC(=O)CSc2nnc(-c3cccs3)n2N)cc1 | . | . | -3 | 4 | . | 17
Cc1nn2c(CN(C(=O)COc3ccccc3)c3ccccc3)nnc2c2ccccc12 | -12 | 1 | 0 | -10 | -1 | 62*
O=C(NCc1n[nH]c(=S)n1-c1cccc(C(F)(F)F)c1)c1ccc(S(=O)(=O)N2CCCCC2)cc1 | -2 | . | -11 | -8 | . | 9
COc1ccc(CCNC(=O)c2ccccc2C(=O)NCCc2ccc(OC)c(OC)c2)cc1OC | . | . | -4 | -12 | . | 50*
CCOC(=O)c1oc2ccccc2c1N | -4 | 0 | 2 | 2 | 0 | 17
CC(C(=O)Nc1cccnc1)c1ccc([N+](=O)[O-])cc1 (centres undefined) | 1 | 2 | -3 | -9 | 2 | 12
O=C(CSc1nnc(-c2ccc(F)cc2)o1)N1CCCC1 | 1 | . | 5 | 6 | . | 8
Cc1ccc(C)c(-n2sc3ccc(F)cc3c2=O)c1 | . | . | 38 | 45* | . | 20
Cc1ccc(C)c(S(=O)(=O)N(C)C2(C)CCS(=O)(=O)C2)c1 (centres undefined) | . | . | -13 | -6 | . | 7
CC(=O)Nc1nc2cccc([N+](=O)[O-])c2s1 | -3 | 0 | -9 | -2 | -1 | 74*
CC(O)C(NS(=O)(=O)c1ccc(Cl)cc1)C(=O)OCC(=O)Nc1cccnc1Cl (centres undefined) | 25* | 0 | -13 | -14 | 2 | 2
COc1ccc(Br)cc1/C=N/NC(=O)c1ccc2nc[nH]c2c1 | -7 | . | 3 | -4 | . | 41*
O=[N+]([O-])c1cc(Cl)c2cccnc2c1O | -10 | 2 | -4 | -8 | 1 | 34
CCOc1ccccc1C(=O)NCC(=O)NNC(=O)c1cccs1 | . | . | -9 | -15 | . | -4
O=C(Nc1cccc(-c2cn3cccnc3n2)c1)c1cccs1 | 0 | 0 | -1 | -8 | 1 | 15

High-throughput results as filed in PubChem.
